Consider 30 sequences from the array DNA melting data of Ke et al. (doi:10.1101/2024.01.08.574731).

Data set [1] can be described thus: folding enthalpy; higher = less favourable; fluorescence melt of hairpins on a sequencing array, two-state fit. The conditions noted are these: sodium 0.088 M. The method, boiled down:
(§1)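 Cy3 fluorescence of library hairpins on a sequenced MiSeq flow cell, with annealed Cy3 and quencher oligos, was imaged in 50 mM Na-HEPES pH 8.0, 25 mM NaCl in 2.5 °C steps up to 60 °C. Signals were normalised to pre-quench Cy3 and to control variants. Melting temperature and folding enthalpy came from bootstrapped two-state fits, inverse-variance combined over four replicates. Fitted temperatures were raised by 9.35 °C to match UV melts.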

A short description of data set [2]: melting temperature; fluorescence melt of hairpins on a sequencing array, two-state fit, raised by 9.35 °C to match UV melts. As to conditions: sodium 0.088 M. The method, boiled down: as §1

Turning to GTGCGAGGAAACTCGTAC ((.((((....)))).)), the folding enthalpy in data set [1] was -31.6 kcal/mol. Moreover, in data set [2], the Tm was found to be 53.4 °C.
On to GTGCGCGAAAGCGCTCAC ((((((....)))..))), for which, in data set [1], the folding enthalpy is -7.75 kcal/mol. In addition, the Tm in data set [2] amounted to 40.4 °C.
On the same counts, the results for GTGCGCGAAAGCGGACAC ((((((....)))..))) are -11.1 kcal/mol and 63.7 °C.
On the same counts, the results for GTGCGCGGAAACGCACAC (((.(((....))).))) are -19.2 kcal/mol and 65.5 °C.
For GTGCGCGGAAACGTGCGC (.((.((....)).)).), the folding enthalpy in data set [1] was -25.9 kcal/mol. The Tm in data set [2] was 59 °C.
The matching figures for GTGCGGCGAAAGCCCAC (((.(((....)))))): -20.7 kcal/mol and 57.6 °C.
On the same counts, the results for GTGCGGCGAAAGCCTCAC (((.(((....))).))) are -29.4 kcal/mol and 53.8 °C.
On the same counts, the results for GTGCGGGCGAAAGCCCAC (((..(((....)))))) are -10.3 kcal/mol and 62.1 °C.
As to GTGCGGGGAAACCCACAC (((.(((....))).))), the folding enthalpy in data set [1] was -37.9 kcal/mol. For the same sequence, the Tm in data set [2] stood at 51.6 °C.
The matching figures for GTGCGGGGAAACCCGTAC ((.((((....)))).)): -27.4 kcal/mol and 59.1 °C.
The matching figures for GTGCGTGGAAACACGTGC (..((((....))))..): -18.4 kcal/mol and 51.5 °C.
The matching figures for GTGCTAACGAAAGTTCAC (((..(((....)))))): -7.2 kcal/mol and 25.4 °C.
For the sequence GTGCTACGAAAGTATCAC (((.(((....))).))), the folding enthalpy in data set [1] is -35.5 kcal/mol. In addition, the Tm in data set [2] worked out at 44.6 °C.
With GTGCTAGCGAAAGCTCAC (((..(((....)))))), the folding enthalpy in data set [1] was -9.59 kcal/mol. For the same sequence, in data set [2], the Tm stood at 42.1 °C.
With GTGCTAGGAAACTAGTGC (..((((....))))..), the folding enthalpy in data set [1] was -30.2 kcal/mol. Besides, the Tm in data set [2] is 39.1 °C.
On the same counts, the results for GTGCTCGAAAGAGAGCAC ((((((....)))..))) are -34.2 kcal/mol and 58.2 °C.
The matching figures for GTGCTCGAAAGAGCGCAC ((((((....)))..))): -11.6 kcal/mol and 57.1 °C.
In the case of GTGCTCGAAAGAGGCCAC ((((((....)))..))), in data set [1], the folding enthalpy is -16 kcal/mol. Besides, in data set [2], the Tm stood at 35.9 °C.
The matching figures for GTGCTCGGAAACGAACAC (((.(((....))).))): -35.3 kcal/mol and 47.6 °C.
On the same counts, the results for GTGCTCGGAAACGAGTAC ((.((((....)))).)) are -43.8 kcal/mol and 55.4 °C.
The matching figures for GTGCTCGGAAACGGGTAC ((.(.((....)).).)): -32.8 kcal/mol and 41.9 °C.
As to GTGCTGCCGAAAGGCCAC (((..(((....)))))), in data set [1], the folding enthalpy is -11.5 kcal/mol. The Tm in data set [2] stood at 48.1 °C.
As to GTGCTGGGAAACCAGCGC (.(((((....))))).), the folding enthalpy in data set [1] is -29.5 kcal/mol. In data set [2], the Tm was determined as 61.6 °C.
In the case of GTGCTGGGAAACCGGTAC ((.(.((....)).).)), in data set [1], the folding enthalpy was -33.1 kcal/mol. Further, the Tm in data set [2] amounted to 42.1 °C.
On the same counts, the results for GTGCTTCGAAAGAATCAC (((.(((....))).))) are -35.5 kcal/mol and 41.6 °C.
On the same counts, the results for GTGCTTGGAAACAAGCAC (((((((....))))))) are -38.7 kcal/mol and 68.1 °C.
On the same counts, the results for GTGCTTGGAAACAAGCGC (.(((((....))))).) are -32.2 kcal/mol and 61.3 °C.
For GTGGAACGAAAGTTACAC (((.(((....))).))), the folding enthalpy in data set [1] is -40.4 kcal/mol. In addition, the Tm in data set [2] was determined as 57 °C.
The matching figures for GTGGAACGAAAGTTTCAC (((.(((....))).))): -42.7 kcal/mol and 53.2 °C.
On to GTGGACGAAAGTCAGCAC ((((((....)))..))), for which the folding enthalpy in data set [1] is -16.1 kcal/mol. The Tm in data set [2] amounted to 40.3 °C.
